{"source": "ChEMBL document CHEMBL4732196", "about": "“Structural optimization towards promising β-methyl-4-acrylamido quinoline derivatives as PI3K/mTOR dual inhibitors for anti-cancer therapy: The in vitro and in vivo biological evaluation” (Eur J Med Chem, 2021)", "key": {"[1]": {"target": "T1, Phosphatidylinositol 4,5-bisphosphate 3-kinase catalytic subunit alpha isoform (Homo sapiens, UniProt P42336)", "T1 sequence (P42336 whole entry, canonical isoform)": "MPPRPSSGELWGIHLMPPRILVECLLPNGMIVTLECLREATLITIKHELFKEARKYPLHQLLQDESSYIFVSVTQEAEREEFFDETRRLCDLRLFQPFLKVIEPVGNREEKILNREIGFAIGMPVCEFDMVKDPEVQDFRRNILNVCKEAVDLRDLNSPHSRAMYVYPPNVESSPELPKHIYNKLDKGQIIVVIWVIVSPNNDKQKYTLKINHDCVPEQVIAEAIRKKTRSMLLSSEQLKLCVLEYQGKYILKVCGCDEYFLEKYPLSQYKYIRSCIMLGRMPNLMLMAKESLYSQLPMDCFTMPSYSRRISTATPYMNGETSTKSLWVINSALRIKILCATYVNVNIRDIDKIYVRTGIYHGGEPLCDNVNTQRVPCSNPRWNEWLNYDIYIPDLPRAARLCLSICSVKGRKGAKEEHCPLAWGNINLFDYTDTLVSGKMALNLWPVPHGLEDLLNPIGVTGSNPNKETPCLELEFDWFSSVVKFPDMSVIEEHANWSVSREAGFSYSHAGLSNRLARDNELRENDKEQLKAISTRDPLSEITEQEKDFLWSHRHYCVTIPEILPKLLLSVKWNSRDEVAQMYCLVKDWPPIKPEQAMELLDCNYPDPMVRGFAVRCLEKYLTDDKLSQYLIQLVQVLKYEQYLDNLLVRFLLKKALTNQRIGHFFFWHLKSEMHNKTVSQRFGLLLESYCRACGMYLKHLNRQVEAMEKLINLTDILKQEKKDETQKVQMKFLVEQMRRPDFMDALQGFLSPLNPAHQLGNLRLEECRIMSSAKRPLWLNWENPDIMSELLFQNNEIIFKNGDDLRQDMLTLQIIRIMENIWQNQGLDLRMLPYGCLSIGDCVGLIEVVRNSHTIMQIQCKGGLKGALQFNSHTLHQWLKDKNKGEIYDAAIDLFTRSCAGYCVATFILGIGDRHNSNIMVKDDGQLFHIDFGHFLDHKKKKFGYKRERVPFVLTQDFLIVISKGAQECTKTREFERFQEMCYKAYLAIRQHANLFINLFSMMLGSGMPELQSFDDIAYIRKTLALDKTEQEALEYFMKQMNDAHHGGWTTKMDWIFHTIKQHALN", "assay": "Inhibition of recombinant human PI3Kalpha using PIP2 as substrate incubated for 1 hr by kinase-glo luminescent assay"}, "[2]": {"target": "Mitogen-activated protein kinase 6 (Homo sapiens) (UniProt Q16659)", "assay": "Inhibition of human partial length ERK3 (M1 to P413 residues) expressed in bacterial expression system assessed as residual activity at 10 uM by kinome scan method relative to control", "method_in_brief": "(§1)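 KINOMEscan binding assay, test compound at 10 μM against a 52-kinase panel. % Ctrl = (compound signal − positive control signal)/(negative control signal − positive control signal) × 100, with DMSO as negative control (100%) and a positive control (0%).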"}, "[3]": {"target": "Interleukin-1 receptor-associated kinase 3 (Homo sapiens) (UniProt Q9Y616)", "assay": "Inhibition of human partial length IRAK3 (V147 to E596 residues) expressed in bacterial expression system assessed as residual activity at 10 uM by kinome scan method relative to control", "method_in_brief": "as §1"}, "[4]": {"target": "AP2-associated protein kinase 1 (Homo sapiens) (UniProt Q2M2I8)", "assay": "Inhibition of human partial length AAK1 (G25 to L333 residues) expressed in bacterial system assessed as residual activity at 10 uM by kinome scan method relative to control", "method_in_brief": "as §1"}, "[5]": {"target": "Cyclin-dependent kinase 17 (Homo sapiens) (UniProt Q00537)", "assay": "Inhibition of human full length PCTK2 (M1 to F523 residues) expressed in bacterial expression system assessed as residual activity at 10 uM by kinome scan method relative to control", "method_in_brief": "as §1"}, "[6]": {"target": "Cyclin-dependent kinase 18 (Homo sapiens) (UniProt Q07002)", "sequence (Q07002 whole entry, the tested form may be a part)": "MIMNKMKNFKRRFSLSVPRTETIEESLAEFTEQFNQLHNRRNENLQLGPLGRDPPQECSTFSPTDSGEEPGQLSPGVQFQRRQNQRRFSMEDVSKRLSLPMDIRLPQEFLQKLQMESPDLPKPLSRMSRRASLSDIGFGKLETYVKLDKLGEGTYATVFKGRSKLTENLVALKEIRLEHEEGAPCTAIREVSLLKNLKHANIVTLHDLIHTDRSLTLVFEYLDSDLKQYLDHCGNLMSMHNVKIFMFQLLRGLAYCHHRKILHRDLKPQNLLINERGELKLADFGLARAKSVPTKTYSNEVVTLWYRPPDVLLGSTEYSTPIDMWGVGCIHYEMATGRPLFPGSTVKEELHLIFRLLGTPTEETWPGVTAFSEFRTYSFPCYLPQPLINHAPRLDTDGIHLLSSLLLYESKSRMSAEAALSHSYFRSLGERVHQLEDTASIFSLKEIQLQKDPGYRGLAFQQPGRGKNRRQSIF", "assay": "Inhibition of human full length PCTK3 (M3 to F474 residues) expressed in bacterial expression system assessed as residual activity at 10 uM by kinome scan method relative to control", "method_in_brief": "as §1"}, "[7]": {"target": "Receptor tyrosine-protein kinase erbB-3 (Homo sapiens) (UniProt P21860)", "assay": "Inhibition of human partial length ERBB3 (G684 to A987 residues) expressed in mammalian expression system assessed as residual activity at 10 uM by kinome scan method relative to control", "method_in_brief": "as §1"}, "[8]": {"system": "U87", "assay": "Inhibition of PI3K in human U87MG cells assessed as suppression of phosphorylation of AKT at Ser473 residue at 25 nM after 3 hrs by Western blot analysis", "type": "cell-based", "method_in_brief": "(§2)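 U87MG cells seeded at 1×10^6 per well, incubated overnight at 37 °C, 5% CO₂, then treated at various concentrations for 3 h at 37 °C. Western blot for phospho-Akt (Ser473, Thr308), phospho-S6 (Ser235/236) and phospho-4E-BP1 (Thr37/46), with GAPDH as internal control. Bands quantified as mean ± SD, n = 3 biological replicates, versus untreated cells.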"}, "[9]": {"target": "T1, Phosphatidylinositol 4,5-bisphosphate 3-kinase catalytic subunit alpha isoform", "assay": "Inhibition of human partial length PIK3CA (R108 to N1068 residues) expressed in mammalian expression system assessed as residual activity at 10 uM by kinome scan method relative to control", "method_in_brief": "(§3)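 KINOMEscan competitive binding screen at 10 μM test compound against a 52-kinase panel. Output is % Ctrl = (test signal − positive control signal)/(negative control signal − positive control signal) × 100. DMSO is the negative control (100%) and the positive control is set to 0%.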"}, "[10]": {"target": "Phosphatidylinositol 3-kinase C2 domain-containing subunit gamma (Homo sapiens) (UniProt O75747)", "assay": "Inhibition of human partial length PIK3C2G (M1 to I1446 residues) expressed in mammalian expression system assessed as residual activity at 10 uM by kinome scan method relative to control", "method_in_brief": "as §1"}, "[11]": {"assay": "AUC(0 to t) in Sprague-Dawley rat at 5 mg/kg, po", "type": "ADME, organism-based", "set-up": "dose 5 mg/kg", "conditions": "in vivo", "method_in_brief": "(§4)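 Male Sprague-Dawley rats (n = 3) given a single oral gavage of 5 mg/kg as a homogeneous opaque suspension in 0.5% methylcellulose; plasma concentration-time curves used to derive mean PK parameters.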"}, "[12]": {"target": "Phosphatidylinositol 3-kinase catalytic subunit type 3 (Homo sapiens) (UniProt Q8NEB9)", "sequence (Q8NEB9 whole entry, the tested form may be a part)": "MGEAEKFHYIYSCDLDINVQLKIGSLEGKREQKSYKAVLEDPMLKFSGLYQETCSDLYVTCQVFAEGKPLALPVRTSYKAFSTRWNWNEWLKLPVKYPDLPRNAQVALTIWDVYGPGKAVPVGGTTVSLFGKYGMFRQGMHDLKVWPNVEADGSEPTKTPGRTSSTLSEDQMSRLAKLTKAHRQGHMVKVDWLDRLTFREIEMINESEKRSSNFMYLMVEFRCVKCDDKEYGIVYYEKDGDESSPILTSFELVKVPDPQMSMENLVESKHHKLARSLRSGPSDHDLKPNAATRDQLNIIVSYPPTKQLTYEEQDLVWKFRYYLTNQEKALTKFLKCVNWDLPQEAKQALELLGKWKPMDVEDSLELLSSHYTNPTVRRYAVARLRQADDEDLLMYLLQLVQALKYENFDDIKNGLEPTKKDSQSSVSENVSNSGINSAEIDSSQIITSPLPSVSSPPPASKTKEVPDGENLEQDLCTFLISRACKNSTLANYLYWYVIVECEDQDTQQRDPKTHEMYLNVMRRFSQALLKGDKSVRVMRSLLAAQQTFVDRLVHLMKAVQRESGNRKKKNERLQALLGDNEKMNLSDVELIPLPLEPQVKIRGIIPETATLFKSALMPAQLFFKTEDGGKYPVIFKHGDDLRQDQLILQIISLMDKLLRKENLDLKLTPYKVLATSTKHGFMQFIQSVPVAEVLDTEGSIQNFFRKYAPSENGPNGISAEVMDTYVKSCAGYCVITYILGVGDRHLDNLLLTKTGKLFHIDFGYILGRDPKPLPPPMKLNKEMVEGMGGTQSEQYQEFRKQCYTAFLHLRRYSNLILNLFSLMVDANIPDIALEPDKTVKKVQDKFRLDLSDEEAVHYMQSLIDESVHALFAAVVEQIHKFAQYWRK", "assay": "Inhibition of human partial length VPS34 (S282 to H879 residues) expressed in mammalian expression system assessed as residual activity at 10 uM by kinome scan method relative to control", "method_in_brief": "as §3"}, "[13]": {"target": "Cyclin-dependent kinase 11B (Homo sapiens) (UniProt P21127)", "assay": "Inhibition of human partial length CDC2L1 (P353 to G692 residues) expressed in bacterial system assessed as residual activity at 10 uM by kinome scan method relative to control", "method_in_brief": "as §1"}, "[14]": {"target": "Cyclin-dependent kinase 8 (Homo sapiens) (UniProt P49336)", "assay": "Inhibition of human partial length CDK8 (M1 to T360 residues) expressed in bacterial system assessed as residual activity at 10 uM by kinome scan method relative to control", "method_in_brief": "as §1"}, "[15]": {"target": "Citron Rho-interacting kinase (Homo sapiens) (UniProt O14578)", "assay": "Inhibition of human partial length CIT (M68 to E432 residues) expressed in bacterial expression system assessed as residual activity at 10 uM by kinome scan method relative to control", "method_in_brief": "as §1"}, "[16]": {"target": "Microtubule-associated serine/threonine-protein kinase 1 (Homo sapiens) (UniProt Q9Y2H9)", "assay": "Inhibition of human partial length MAST1 (S346 to V730 residues) expressed in bacterial expression system assessed as residual activity at 10 uM by kinome scan method relative to control", "method_in_brief": "as §1"}, "[17]": {"target": "Phosphatidylinositol 4,5-bisphosphate 3-kinase catalytic subunit delta isoform (Homo sapiens, UniProt O00329)", "sequence (O00329 whole entry, canonical isoform)": "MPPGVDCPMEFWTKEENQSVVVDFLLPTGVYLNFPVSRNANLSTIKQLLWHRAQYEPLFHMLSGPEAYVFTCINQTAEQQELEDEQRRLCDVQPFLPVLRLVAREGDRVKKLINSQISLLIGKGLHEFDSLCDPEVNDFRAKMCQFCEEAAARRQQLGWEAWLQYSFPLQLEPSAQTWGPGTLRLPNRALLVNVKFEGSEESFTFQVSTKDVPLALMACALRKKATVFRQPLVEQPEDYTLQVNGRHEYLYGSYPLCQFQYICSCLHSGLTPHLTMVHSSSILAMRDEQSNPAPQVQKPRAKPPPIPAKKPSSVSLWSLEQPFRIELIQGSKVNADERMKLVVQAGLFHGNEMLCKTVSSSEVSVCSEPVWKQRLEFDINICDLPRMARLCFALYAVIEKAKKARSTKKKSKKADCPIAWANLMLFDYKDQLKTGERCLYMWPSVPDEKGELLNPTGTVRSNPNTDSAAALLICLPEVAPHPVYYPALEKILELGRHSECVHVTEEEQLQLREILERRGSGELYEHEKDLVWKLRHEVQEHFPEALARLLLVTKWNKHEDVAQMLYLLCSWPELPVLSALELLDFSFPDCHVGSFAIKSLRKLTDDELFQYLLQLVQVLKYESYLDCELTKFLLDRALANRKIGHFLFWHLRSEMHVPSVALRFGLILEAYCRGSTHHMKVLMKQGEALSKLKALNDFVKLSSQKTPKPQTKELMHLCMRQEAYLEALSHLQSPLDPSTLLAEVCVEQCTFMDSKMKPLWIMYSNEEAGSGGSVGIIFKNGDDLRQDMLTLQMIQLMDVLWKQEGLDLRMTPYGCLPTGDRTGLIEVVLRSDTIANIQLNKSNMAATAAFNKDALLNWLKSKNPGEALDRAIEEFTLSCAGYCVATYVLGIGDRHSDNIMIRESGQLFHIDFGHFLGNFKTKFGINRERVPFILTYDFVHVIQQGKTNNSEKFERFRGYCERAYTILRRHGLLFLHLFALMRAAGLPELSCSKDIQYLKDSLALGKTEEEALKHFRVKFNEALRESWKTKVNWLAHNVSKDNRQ", "assay": "Inhibition of PI3Kdelta (unknown origin) using PIP2 as substrate measured after 1 hr by ADP-glo assay"}, "[18]": {"target": "Mitotic checkpoint serine/threonine-protein kinase BUB1 (Homo sapiens) (UniProt O43683)", "assay": "Inhibition of human partial length BUB1 (Q724 to K1085 residues) expressed in bacterial system assessed as residual activity at 10 uM by kinome scan method relative to control", "method_in_brief": "as §1"}, "[19]": {"target": "Mitogen-activated protein kinase kinase kinase 4 (Homo sapiens) (UniProt Q9Y6R4)", "sequence (Q9Y6R4 whole entry, the tested form may be a part)": "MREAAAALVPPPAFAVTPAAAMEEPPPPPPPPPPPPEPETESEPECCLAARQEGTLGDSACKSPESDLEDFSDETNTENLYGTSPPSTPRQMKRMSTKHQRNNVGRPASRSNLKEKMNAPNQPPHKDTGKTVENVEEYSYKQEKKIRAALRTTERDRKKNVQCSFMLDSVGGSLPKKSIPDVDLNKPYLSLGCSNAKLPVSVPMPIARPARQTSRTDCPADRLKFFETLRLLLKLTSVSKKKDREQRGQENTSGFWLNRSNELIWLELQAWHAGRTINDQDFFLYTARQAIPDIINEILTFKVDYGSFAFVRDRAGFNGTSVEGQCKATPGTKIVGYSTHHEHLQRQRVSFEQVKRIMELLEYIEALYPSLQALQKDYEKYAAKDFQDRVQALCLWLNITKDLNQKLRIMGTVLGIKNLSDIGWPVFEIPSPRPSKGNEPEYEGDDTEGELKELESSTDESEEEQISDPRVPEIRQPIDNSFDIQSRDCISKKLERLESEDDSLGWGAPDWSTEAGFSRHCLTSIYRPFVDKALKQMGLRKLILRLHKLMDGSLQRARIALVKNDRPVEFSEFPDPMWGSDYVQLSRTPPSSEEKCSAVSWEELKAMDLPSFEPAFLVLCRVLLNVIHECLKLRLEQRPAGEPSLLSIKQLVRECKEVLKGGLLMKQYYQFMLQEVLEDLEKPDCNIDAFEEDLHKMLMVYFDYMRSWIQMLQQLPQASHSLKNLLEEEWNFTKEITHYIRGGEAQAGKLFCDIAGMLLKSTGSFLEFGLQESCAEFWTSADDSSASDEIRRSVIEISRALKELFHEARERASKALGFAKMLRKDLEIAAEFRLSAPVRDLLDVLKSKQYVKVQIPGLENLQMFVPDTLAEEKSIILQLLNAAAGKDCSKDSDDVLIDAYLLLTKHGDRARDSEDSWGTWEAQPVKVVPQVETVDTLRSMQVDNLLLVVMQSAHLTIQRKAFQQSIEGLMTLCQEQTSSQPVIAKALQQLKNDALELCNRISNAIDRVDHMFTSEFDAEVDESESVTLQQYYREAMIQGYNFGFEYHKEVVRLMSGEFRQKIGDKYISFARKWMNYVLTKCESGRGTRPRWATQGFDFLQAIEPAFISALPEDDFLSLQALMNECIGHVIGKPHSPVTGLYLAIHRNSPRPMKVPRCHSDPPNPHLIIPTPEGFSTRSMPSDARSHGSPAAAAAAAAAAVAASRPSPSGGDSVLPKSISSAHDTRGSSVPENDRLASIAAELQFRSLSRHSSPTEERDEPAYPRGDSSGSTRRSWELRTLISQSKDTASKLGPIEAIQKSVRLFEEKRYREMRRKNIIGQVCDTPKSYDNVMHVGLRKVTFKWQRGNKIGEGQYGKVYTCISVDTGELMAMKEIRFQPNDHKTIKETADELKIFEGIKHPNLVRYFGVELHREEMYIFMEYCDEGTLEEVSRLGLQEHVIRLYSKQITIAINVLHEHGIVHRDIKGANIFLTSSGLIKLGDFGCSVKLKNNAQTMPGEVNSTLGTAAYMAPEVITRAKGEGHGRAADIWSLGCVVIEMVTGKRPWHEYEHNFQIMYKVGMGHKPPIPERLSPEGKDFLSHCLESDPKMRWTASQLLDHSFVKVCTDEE", "assay": "Inhibition of human partial length MAP3K4 (G1319 to E1608 residues) expressed in bacterial expression system assessed as residual activity at 10 uM by kinome scan method relative to control", "method_in_brief": "as §1"}, "[20]": {"system": "U87", "assay": "Inhibition of PI3K in human U87MG cells assessed as suppression of phosphorylation of AKT at Thr308 residue at 25 nM after 3 hrs by Western blot analysis", "type": "cell-based", "method_in_brief": "as §2"}, "[21]": {"target": "Mitogen-activated protein kinase kinase kinase 15 (Homo sapiens) (UniProt Q6ZN16)", "assay": "Inhibition of human partial length MAP3K15 (T625 to L932 residues) expressed in bacterial expression system assessed as residual activity at 10 uM by kinome scan method relative to control", "method_in_brief": "as §1"}, "[22]": {"assay": "Cmax in Sprague-Dawley rat at 5 mg/kg, po", "type": "ADME, organism-based", "set-up": "route oral, dose 5 mg/kg", "conditions": "in vivo", "method_in_brief": "as §4"}, "[23]": {"system": "PC-3", "assay": "Growth inhibition of human PC3 cells after 72 hrs by sulforhodamine B assay", "type": "functional"}, "[24]": {"target": "Phosphatidylinositol 4,5-bisphosphate 3-kinase catalytic subunit gamma isoform (Homo sapiens, UniProt P48736)", "assay": "Inhibition of human partial length PIK3CG (S144 to A1102 residues) expressed in mammalian expression system assessed as residual activity at 10 uM by kinome scan method relative to control", "method_in_brief": "as §3"}}, "note": "Active and inactive are the calls of the source. The rule behind the calls is not given here.", "data": [{"smiles": "COc1ncc(-c2ccc3nccc(/C(C)=C/C(=O)N4CCN(C)CC4)c3c2)cc1NS(=O)(=O)c1ccc(F)cc1F", "values": [{"measurement": "IC50", "setting": "[1]", "result": 0.8, "unit": "nM"}, {"measurement": "Activity", "setting": "[2]", "result": 78, "unit": "%"}, {"measurement": "Activity", "setting": "[3]", "result": 24, "unit": "%"}, {"measurement": "Activity", "setting": "[4]", "result": 44, "unit": "%"}, {"measurement": "Activity", "setting": "[5]", "result": 100, "unit": "%"}, {"measurement": "Activity", "setting": "[6]", "result": 78, "unit": "%"}, {"measurement": "Activity", "setting": "[7]", "result": 89, "unit": "%"}, {"measurement": "inhibition", "setting": "[8]", "result": "Active"}, {"measurement": "Activity", "setting": "[9]", "result": 0, "unit": "%"}, {"measurement": "Activity", "setting": "[10]", "result": 0, "unit": "%"}, {"measurement": "AUC(0-t)", "setting": "[11]", "result": 1340, "unit": "ng·h/mL"}, {"measurement": "Activity", "setting": "[12]", "result": 0.1, "unit": "%"}, {"measurement": "Activity", "setting": "[13]", "result": 93, "unit": "%"}, {"measurement": "Activity", "setting": "[14]", "result": 96, "unit": "%"}, {"measurement": "Activity", "setting": "[15]", "result": 71, "unit": "%"}, {"measurement": "Activity", "setting": "[16]", "result": 58, "unit": "%"}, {"measurement": "IC50", "setting": "[17]", "result": 1.3, "unit": "nM"}, {"measurement": "Activity", "setting": "[18]", "result": 91, "unit": "%"}, {"measurement": "Activity", "setting": "[19]", "result": 92, "unit": "%"}, {"measurement": "inhibition", "setting": "[20]", "result": "Active"}, {"measurement": "Activity", "setting": "[21]", "result": 45, "unit": "%"}, {"measurement": "Cmax", "setting": "[22]", "result": 903, "unit": "ng/mL"}, {"measurement": "GI50", "setting": "[23]", "result": 360, "unit": "nM"}, {"measurement": "Activity", "setting": "[24]", "result": 0, "unit": "%"}]}]}
